The values below come from ChEMBL document CHEMBL4610030, “Identification of human lactate dehydrogenase A inhibitors with anti-osteosarcoma activity through cell-based phenotypic screening” (Bioorg Med Chem Lett, 2020).

Calls of active or inactive are those of the source. The calls are words filed in the database; no cut-off is given here.

The subject of assay [1] is MG-63. The assay is described as follows: Antiproliferative activity against human MG63 cells assessed as reduction in cell viability incubated for 24 to 72 hrs by IncuCyte zoom live cell analysis. In kind it is functional, cell-based.
Assay [2] concerns MG-63. The assay is described as follows: Induction of apoptosis in human MG63 cells assessed as late apoptotic cells at 5 uM measured after 18 hrs by annexin V-propidium iodide staining-based flow cytometry (reference value: 0.91 %). The class given is functional. The method in brief:
(§1)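 MG-63 cells were treated at 5 µM for 12, 18 or 24 h, or at 2, 5 or 10 µM for 24 h. Cells were then stained with annexin V-FITC/PI and analysed by flow cytometry for apoptotic populations.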
For orientation: A flow cytometer gives signals particle by particle.

The target in assay [3] is T1, L-lactate dehydrogenase A chain (Homo sapiens, UniProt P00338). The assay is described as follows: Inhibition of human LDHA using NADH and pyruvate by microplate reader based assay. The method in brief:
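hLDHA activity was measured with pyruvate and NADH across full dose-response to give EC50. The read-out was the decline in absorbance at 340 nm on a microplate reader.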

Assay [4] deals with T1, L-lactate dehydrogenase A chain. In words: Inhibition of LDHA in human MG63 cells assessed as reduction in proton production rate at 2 to 10 uM incubated for 4 hrs by seahorse XFe96 analyser based assay. The class given is cell-based. As to conditions: MG-63.
The target is the same in assay [5]. The assay is described as follows: Inhibition of human LDHA at 5 uM using NADH and pyruvate by microplate reader based assay relative to control. The method, boiled down: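 Recombinant-free description: hLDHA was incubated with pyruvate and NADH plus compound at 5 µM. NADH consumption was followed as the decrease in absorbance at 340 nm on a microplate reader and expressed as inhibitory rate.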

For assay [6], the system named is MG-63. In words: Induction of apoptosis in human MG63 cells assessed as late apoptotic cells at 10 uM measured after 24 hrs by annexin V-propidium iodide staining-based flow cytometry (reference value: 1.44 %). In kind it is functional. The method, boiled down:
as §1

The subject of assay [7] is MG-63. In words: Induction of apoptosis in human MG63 cells assessed as early apoptotic cells at 5 uM measured after 12 hrs by annexin V-propidium iodide staining-based flow cytometry (reference value: 0.14 %). In kind it is functional. The method, boiled down:
as §1

The test system of assay [8] is MG-63. In words: Induction of apoptosis in human MG63 cells measured after 24 hrs by annexin V-propidium iodide staining-based flow cytometry. The class given is functional, cell-based. The method, boiled down:
as §1

Assay [9] concerns MG-63. The assay is described as follows: Induction of apoptosis in human MG63 cells assessed as necrotic cells at 10 uM measured after 24 hrs by annexin V-propidium iodide staining-based flow cytometry (reference value: 2.10 %). The class given is functional. The method, boiled down:
as §1

In the next assay the test system is SAOS-2. The assay is described as follows: Antiproliferative activity against human Saos2 cells assessed as reduction in cell viability incubated for 24 to 72 hrs by IncuCyte zoom live cell analysis. In kind it is functional, cell-based.
In assay [10] the test system is MG-63. The assay is described as follows: Induction of apoptosis in human MG63 cells assessed as late apoptotic cells at 5 uM measured after 24 hrs by annexin V-propidium iodide staining-based flow cytometry (reference value: 0.91 to 1.44 %). The class given is functional. The method, boiled down:
as §1

For assay [11], the system named is MG-63. The assay is described as follows: Induction of apoptosis in human MG63 cells assessed as early apoptotic cells at 5 uM measured after 18 hrs by annexin V-propidium iodide staining-based flow cytometry (reference value: 0.14 %). The class given is functional. The method, boiled down:
as §1

Assay [12] deals with MG-63. The assay is described as follows: Induction of apoptosis in human MG63 cells assessed as necrotic cells at 5 uM measured after 18 hrs by annexin V-propidium iodide staining-based flow cytometry (reference value: 0.84 %). In kind it is functional. The method, boiled down:
as §1

The target of assay [13] is T1, L-lactate dehydrogenase A chain. In words: Binding affinity at human LDHA assessed as dissociation constant by isothermal titration calorimetry. The method, boiled down:
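Compounds were titrated into hLDHA by isothermal titration calorimetry to obtain Kd.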
For orientation: Isothermal titration calorimetry measures the heat released or taken up as one component is titrated into another.

In assay [14] the test system is MG-63. In words: Induction of apoptosis in human MG63 cells assessed as late apoptotic cells at 2 uM measured after 24 hrs by annexin V-propidium iodide staining-based flow cytometry (reference value: 1.44 %). In kind it is functional. The method in brief:
as §1

Assay [15] relates to MG-63. In words: Antiproliferative activity against human MG63 cells assessed as reduction in cell viability at 5 uM incubated by IncuCyte zoom live cell analysis. In kind it is functional, cell-based. As to conditions: TDE = time-dependent effect. The method in brief:
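MG-63 cells were exposed to 5 µM and imaged over time by IncuCyte Zoom live-cell analysis to follow growth.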

Assay [16] concerns MG-63. The assay is described as follows: Induction of apoptosis in human MG63 cells assessed as necrotic cells at 5 uM measured after 12 hrs by annexin V-propidium iodide staining-based flow cytometry (reference value: 0.84 %). The class given is functional. The method, boiled down: as §1
Assay [17] has as its target T1, L-lactate dehydrogenase A chain. In words: Inhibition of LDHA in human MG63 cells assessed as reduction in extracellular acidification rate at 2 to 10 uM incubated for 4 hrs by seahorse XFe96 analyser based assay. As to conditions: MG-63. The class given is cell-based.
For assay [18] the target is unchanged. The assay is described as follows: Inhibition of LDHA in human MG63 cells assessed as increase in oxygen consumption rate incubated for 4 hrs by seahorse XFe96 analyser based assay. The class given is cell-based. Particulars: MG-63.
The test system of assay [19] is MG-63. The assay is described as follows: Induction of apoptosis in human MG63 cells assessed as viable cells at 5 uM measured after 18 hrs by annexin V-propidium iodide staining-based flow cytometry (reference value: 98.11 %). In kind it is functional. Particulars: MG-63, 18 h, read-out: Activity. The method, boiled down: as §1
Assay [20] deals with MG-63. In words: Induction of apoptosis in human MG63 cells assessed as viable cells at 5 uM measured after 12 hrs by annexin V-propidium iodide staining-based flow cytometry (reference value: 98.11 %). In kind it is functional. Particulars: MG-63, 12 h, read-out: Activity. The method in brief: as §1
Assay [21] has as its system MG-63. The assay is described as follows: Induction of apoptosis in human MG63 cells assessed as early apoptotic cells at 2 uM measured after 24 hrs by annexin V-propidium iodide staining-based flow cytometry (reference value: 0.16 %). The class given is functional. The method, boiled down: as §1
Assay [22] deals with T1, L-lactate dehydrogenase A chain. The assay is described as follows: Inhibition of LDHA in human MG63 cells assessed as reduction in lactate formation at 2 to 10 uM incubated for 4 hrs. The class given is cell-based. As to conditions: MG-63. The method in brief: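 MG-63 cells were treated at 2, 5 and 10 µM for 4 h. Lactate was then measured in the culture medium and compared with untreated control, with P < 0.05.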

For assay [23], the system named is MG-63. In words: Induction of apoptosis in human MG63 cells assessed as late apoptotic cells at 5 uM measured after 12 hrs by annexin V-propidium iodide staining-based flow cytometry (reference value: 0.91 %). In kind it is functional. The method in brief: as §1
Assay [24] concerns MG-63. The assay is described as follows: Induction of apoptosis in human MG63 cells assessed as necrotic cells at 5 uM measured after 24 hrs by annexin V-propidium iodide staining-based flow cytometry (reference value: 0.84 to 2.10 %). The class given is functional. The method, boiled down: as §1
The next assay relates to HOS. The assay is described as follows: Antiproliferative activity against human HOS cells assessed as reduction in cell viability incubated for 24 to 72 hrs by IncuCyte zoom live cell analysis. In kind it is functional, cell-based.
The subject of assay [25] is MG-63. The assay is described as follows: Induction of apoptosis in human MG63 cells assessed as necrotic cells at 2 uM measured after 24 hrs by annexin V-propidium iodide staining-based flow cytometry (reference value: 2.10 %). The class given is functional. The method in brief:
as §1

Another assay deals with U2OS. The assay is described as follows: Antiproliferative activity against human U2OS cells assessed as reduction in cell viability incubated for 24 to 72 hrs by IncuCyte zoom live cell analysis. In kind it is functional, cell-based.
In assay [26] the test system is MG-63. The assay is described as follows: Induction of apoptosis in human MG63 cells assessed as viable cells at 10 uM measured after 24 hrs by annexin V-propidium iodide staining-based flow cytometry (reference value: 96.30 %). The class given is functional. As to conditions: MG-63, 24 h, read-out: Activity. The method in brief:
as §1

The subject of assay [27] is MG-63. The assay is described as follows: Induction of apoptosis in human MG63 cells assessed as viable cells at 2 uM measured after 24 hrs by annexin V-propidium iodide staining-based flow cytometry (reference value: 96.30 %). In kind it is functional. Particulars: MG-63, 24 h, read-out: Activity. The method in brief: as §1
Assay [28] relates to MG-63. The assay is described as follows: Induction of apoptosis in human MG63 cells assessed as viable cells at 5 uM measured after 24 hrs by annexin V-propidium iodide staining-based flow cytometry (reference value: 96.30 to 98.11 %). In kind it is functional. As to conditions: MG-63, 24 h, read-out: Activity. The method in brief:
as §1

The test system of assay [29] is MG-63. In words: Induction of apoptosis in human MG63 cells assessed as early apoptotic cells at 10 uM measured after 24 hrs by annexin V-propidium iodide staining-based flow cytometry (reference value: 0.16 %). In kind it is functional. The method, boiled down: as §1
The test system of assay [30] is MG-63. The assay is described as follows: Induction of apoptosis in human MG63 cells assessed as early apoptotic cells at 5 uM measured after 24 hrs by annexin V-propidium iodide staining-based flow cytometry (reference value: 0.14 to 0.16 %). The class given is functional. The method, boiled down:
as §1

As for `Cc1c(C(=O)Nc2ccccc2)[n+]([O-])cn1-c1ccc2[nH]c(CC(C)C)nc2c1`, the half-maximal inhibitory concentration (IC50) amounted to 2.93 µM in the assay on MG-63 [1], 5.1 µM in the assay with SAOS-2, 4.6 µM with HOS and 3.7 µM with U2OS. The Activity in the assay with MG-63 [2] was 10.37%; with MG-63 [6], 20.03%; in the assay with MG-63 [7], 0.34%; in the assay with MG-63 [8], “Dose-dependent effect”; with MG-63 [9] it was 10.19%; in the assay with MG-63 [10], 12.28 - 19.86%. For the same compound, the Activity with MG-63 [11] was 1.32%; with MG-63 [12] it was 4.56%; with MG-63 [14] it was 3.21%; in the assay on MG-63 [15] it was “Tde”; in the assay on MG-63 [16] it was 2.3%; with MG-63 [21], 0.4%. Moreover, the Activity in the assay with MG-63 [23] is listed as 5.08%; in the assay on MG-63 [24] it was 8.3 - 10.1%; with MG-63 [25] it was 1.54%; in the assay on MG-63 [29] it was 3.55%; with MG-63 [30], 1.1 - 3.47%. The compound further displayed an EC50 in [3] of 0.67 µM. Also, the inhibition result in assay [4], in assay [17] and in assay [22] was “Active” throughout. Moreover, the inhibition in assay [5] is 91.2%; in [18], “Dose-dependent effect”. Besides, in assay [13], the dissociation constant (Kd) turned out to be 2.41 µM. For the same compound, the viability at 5 µM was 83.8% in the assay with MG-63 [19], 92.3% in the assay with MG-63 [20] and 66.6 to 78.3% with MG-63 [28]. Further, in the assay with MG-63 [26], the viability at 10 µM is 66.2%. Moreover, the viability at 2 µM in the assay with MG-63 [27] stood at 94.8%.
On to `COc1ccc(-n2c[n+]([O-])c(C(=O)Nc3ccccc3)c2C)cc1N1CCCCS1(=O)=O`, for which the IC50 was 6.47 µM in the assay with MG-63 [1], 7.5 µM with SAOS-2, 10.2 µM with HOS and 14.9 µM in the assay on U2OS. The compound further showed a concentration for a half-maximal effect (EC50) in [3] of 3.03 µM. Further, the inhibition in assay [5] is > 50%. The dissociation constant Kd in assay [13] worked out at 6.41 µM.
In the case of `Cc1c(C(=O)Nc2ccccc2)[n+]([O-])cn1-c1ccc2occc(=O)c2c1`, the IC50 with MG-63 [1] was 6.1 µM; in the assay on SAOS-2 it was 13.6 µM; in the assay on HOS, 12.5 µM; in the assay on U2OS it was 9.5 µM. This compound also yielded an EC50 in assay [3] of 3.26 µM. Moreover, the inhibition in [5] was > 50%. Besides, the Kd in [13] was found to be 9.85 µM.

For orientation: IC50 means the concentration needed to halve the response being measured. The term EC50 denotes the concentration giving half of the maximal effect. The low end stands for greater potency, the high end for weaker potency. The term inhibition denotes how much of the control response was suppressed. One may read the Kd as the constant that tells how readily two partners part at equilibrium.
